# Source: ChEMBL document CHEMBL1240329, “Identification and mechanistic characterization of low-molecular-weight inhibitors for HuR” (Nat Chem Biol, 2007)
# Calls of active or inactive are those of the source. No cut-off for these calls is given here.
# How the values were obtained:
# [1] = tested on: Monocyte; test: Inhibition of COX-2 gene expression in LPS/INF-gamma-stimulated human primary monocytes up to 30 uM by RT-PCR analysis; assay type: functional
# [2] = tested on: PBMC; test: Inhibition of HuR in anti-CD3 and anti-CD28-stimulated human PBMC assessed as reduction of cytoplasmic protein level after 48 hrs by confocal microscopy; assay type: functional, cell-based
# [3] = tested on: Monocyte; test: Inhibition of IL1-beta gene expression in LPS/INF-gamma-stimulated human primary monocytes up to 30 uM by RT-PCR analysis; assay type: functional
# [4] = Cytotoxicity against human PBMC assessed as cell viability at 50 uM after 48 hrs relative control; assay type: cell-based; details: read-out: Activity
# Outline: (§1)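 Freshly isolated human PBMCs activated with soluble anti-CD3 plus anti-CD28 and exposed to compound for 48 h. Viability expressed as percent of DMSO control.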
# [5] = tested on: Monocyte; test: Inhibition of IL-6 gene expression in LPS/INF-gamma-stimulated human primary monocytes up to 30 uM by RT-PCR analysis; assay type: functional
# [6] = tested on: Monocyte; test: Inhibition of COX-2 expression in LPS/INF-gamma-stimulated human primary monocytes up to 30 uM by ELISA; assay type: functional
# [7] = tested on: Monocyte; test: Inhibition of IL-6 expression in LPS/INF-gamma-stimulated human primary monocytes up to 30 uM by ELISA; assay type: functional
# [8] = tested on: Monocyte; test: Inhibition of IL1-beta expression in LPS/INF-gamma-stimulated human primary monocytes up to 30 uM by ELISA; assay type: functional
# [9] = tested on: Monocyte; test: Inhibition of IL1-beta expression in LPS/INF-gamma-stimulated human primary monocytes by ELISA; assay type: functional
# [10] = tested on: Monocyte; test: Inhibition of COX-2 gene expression in LPS/INF-gamma-stimulated human primary monocytes by RT-PCR analysis
# [11] = Cytotoxicity against human PBMC assessed as cell viability at 25 uM after 48 hrs relative control; assay type: cell-based; details: read-out: Activity; outline: as §1
# [12] = biological target: T1, ELAV-like protein 1 (Homo sapiens, UniProt Q15717); test: Inhibition of recombinant HuR RRM1/RRM2 domain assessed as protein dimerization with TMR-labeled A/U-rich element of IL-2 by confocal fluctuation spectroscopy
# [13] = biological target: T1, ELAV-like protein 1; test: Binding affinity recombinant HuR RRM1/RRM2 domain by confocal fluctuation spectroscopy
# Outline: (§2)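 Binding followed as fluorescence anisotropy by 2D-FIDA, converted to fraction bound. Inhibition curves simulated from the fitted HuR–RNA Kd, with actual RNA, HuR and compound levels as boundary conditions. Ten measurements averaged; at least three independent experiments.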
# [14] = biological target: T1, ELAV-like protein 1; test: Inhibition of recombinant HuR RRM1/RRM2 domain assessed as protein interaction with TMR-labeled A/U-rich element of IL-2 by confocal fluctuation spectroscopy; outline: as §2
# [15] = tested on: Monocyte; test: Inhibition of IL1-beta gene expression in LPS/INF-gamma-stimulated human primary monocytes by RT-PCR analysis
# [16] = tested on: PBMC; test: Inhibition of HuR in anti-CD3 and anti-CD28-stimulated human PBMC assessed as reduction of cytoplasmic protein level at 25 uM after 48 hrs by confocal microscopy; assay type: functional, cell-based
# [17] = tested on: Monocyte; test: Inhibition of COX-2 expression in LPS/INF-gamma-stimulated human primary monocytes by ELISA; assay type: functional
# [18] = biological target: T1, ELAV-like protein 1; test: Inhibition of recombinant HuR RRM1/RRM2 domain assessed as protein interaction with TMR-labeled A/U-rich element of TNFalpha by confocal fluctuation spectroscopy; outline: as §2
# [19] = tested on: Monocyte; test: Inhibition of IL-6 expression in LPS/INF-gamma-stimulated human primary monocytes by ELISA; assay type: functional
# [20] = biological target: T1, ELAV-like protein 1; test: Inhibition of recombinant HuR RRM1/RRM2 domain assessed as protein dimerization with TMR-labeled A/U-rich element of TNFalpha by confocal fluctuation spectroscopy
# [21] = biological target: Myosin light chain kinase, smooth muscle (Homo sapiens, UniProt Q15746); test: Inhibition of MYLK
# [22] = biological target: T1, ELAV-like protein 1; test: Inhibition of recombinant full length HuR assessed as inhibition of protein-IL-2 A/U-rich element interaction-associated release of particle number at 2 uM by 2D-FIDA
# [23] = tested on: Monocyte; test: Inhibition of IL-6 gene expression in LPS/INF-gamma-stimulated human primary monocytes by RT-PCR analysis
# T1 sequence (Q15717 whole entry, the tested form may be a part): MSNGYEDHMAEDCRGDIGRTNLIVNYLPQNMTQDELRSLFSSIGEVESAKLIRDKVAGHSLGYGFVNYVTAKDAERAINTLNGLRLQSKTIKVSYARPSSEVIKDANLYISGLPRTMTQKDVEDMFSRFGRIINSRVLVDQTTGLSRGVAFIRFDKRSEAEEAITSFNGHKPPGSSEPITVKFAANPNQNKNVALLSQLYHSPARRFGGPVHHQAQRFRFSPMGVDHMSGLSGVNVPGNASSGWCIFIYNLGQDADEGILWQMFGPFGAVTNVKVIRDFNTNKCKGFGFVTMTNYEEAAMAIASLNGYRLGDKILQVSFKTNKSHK
# Chain of Myosin light chain kinase, smooth muscle (Q15746 whole entry): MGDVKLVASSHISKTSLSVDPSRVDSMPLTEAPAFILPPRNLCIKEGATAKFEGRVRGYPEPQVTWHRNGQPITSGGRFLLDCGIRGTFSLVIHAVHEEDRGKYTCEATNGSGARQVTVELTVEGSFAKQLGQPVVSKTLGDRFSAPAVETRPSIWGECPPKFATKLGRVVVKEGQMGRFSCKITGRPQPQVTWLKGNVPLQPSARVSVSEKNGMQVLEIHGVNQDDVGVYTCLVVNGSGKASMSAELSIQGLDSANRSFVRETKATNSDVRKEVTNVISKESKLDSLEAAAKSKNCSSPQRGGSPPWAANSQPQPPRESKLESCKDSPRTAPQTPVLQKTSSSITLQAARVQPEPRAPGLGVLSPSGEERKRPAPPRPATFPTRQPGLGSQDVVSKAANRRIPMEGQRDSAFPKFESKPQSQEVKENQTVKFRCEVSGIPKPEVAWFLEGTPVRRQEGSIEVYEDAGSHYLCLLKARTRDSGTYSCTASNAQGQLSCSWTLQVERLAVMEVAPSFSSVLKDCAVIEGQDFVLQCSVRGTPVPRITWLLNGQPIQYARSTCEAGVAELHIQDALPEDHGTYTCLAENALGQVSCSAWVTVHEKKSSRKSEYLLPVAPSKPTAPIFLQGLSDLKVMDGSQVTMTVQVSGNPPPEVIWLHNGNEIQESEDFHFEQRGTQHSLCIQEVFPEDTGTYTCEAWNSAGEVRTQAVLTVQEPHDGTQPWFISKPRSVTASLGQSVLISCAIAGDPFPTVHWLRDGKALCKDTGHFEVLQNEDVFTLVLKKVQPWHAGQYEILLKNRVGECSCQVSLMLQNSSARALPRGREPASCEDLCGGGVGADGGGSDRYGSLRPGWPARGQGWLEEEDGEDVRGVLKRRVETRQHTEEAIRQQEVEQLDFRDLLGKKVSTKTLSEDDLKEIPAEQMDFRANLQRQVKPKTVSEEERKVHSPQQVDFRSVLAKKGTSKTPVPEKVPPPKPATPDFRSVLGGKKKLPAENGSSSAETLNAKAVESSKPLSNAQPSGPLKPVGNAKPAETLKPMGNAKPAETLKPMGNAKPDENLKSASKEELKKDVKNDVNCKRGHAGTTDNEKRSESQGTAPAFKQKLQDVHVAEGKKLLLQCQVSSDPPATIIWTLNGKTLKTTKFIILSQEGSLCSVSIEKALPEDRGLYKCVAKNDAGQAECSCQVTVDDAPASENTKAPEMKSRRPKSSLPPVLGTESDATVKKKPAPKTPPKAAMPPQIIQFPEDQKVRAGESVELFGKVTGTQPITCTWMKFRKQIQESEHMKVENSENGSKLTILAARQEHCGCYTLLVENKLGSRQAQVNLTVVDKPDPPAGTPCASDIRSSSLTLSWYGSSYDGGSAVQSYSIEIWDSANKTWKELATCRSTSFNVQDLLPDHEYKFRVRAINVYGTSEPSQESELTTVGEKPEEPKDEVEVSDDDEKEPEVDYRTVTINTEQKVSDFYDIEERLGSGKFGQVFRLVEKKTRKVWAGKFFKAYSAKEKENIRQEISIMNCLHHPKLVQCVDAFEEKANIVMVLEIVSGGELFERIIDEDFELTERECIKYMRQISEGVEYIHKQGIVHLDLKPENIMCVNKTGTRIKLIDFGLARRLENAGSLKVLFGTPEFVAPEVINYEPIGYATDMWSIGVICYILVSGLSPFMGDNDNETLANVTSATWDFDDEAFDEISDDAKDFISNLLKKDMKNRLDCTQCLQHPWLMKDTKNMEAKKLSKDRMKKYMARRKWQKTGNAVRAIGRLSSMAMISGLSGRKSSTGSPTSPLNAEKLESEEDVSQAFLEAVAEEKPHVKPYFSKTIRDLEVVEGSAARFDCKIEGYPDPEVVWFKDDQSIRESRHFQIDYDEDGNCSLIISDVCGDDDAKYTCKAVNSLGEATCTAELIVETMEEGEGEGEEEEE
compound,measurement,setting,value
Cc1cc(O)c2c(O)cccc2c1-c1cc(=O)cc(O)o1 [DEHYDROMUTACTIN],inhibition,[1],inactive
same,inhibition,[2],Dose-dependent effect
same,inhibition,[3],inactive
same,"viability at 48 h, 50 µM",[4],97%
same,inhibition,[5],inactive
same,inhibition,[6],inactive
same,inhibition,[7],inactive
same,inhibition,[8],inactive
same,inhibition,[9],inactive
Cc1occ2c1C(=O)c1c(O)ccc(O)c1C2,IC50,[10],2.1 µM
same,"viability at 48 h, 25 µM",[11],94%
same,Kd,[12],0.0001 µM
same,Kd,[13],0.42 µM
same,Kd,[14],0.23 µM
same,IC50,[15],3.7 µM
same,inhibition,[16],inactive
same,inhibition,[17],Dose-dependent effect
same,Kd,[18],0.014 µM
same,inhibition,[19],Dose-dependent effect
same,Kd,[20],0.0001 µM
same,IC50,[21],10 µM
same,inhibition,[9],Dose-dependent effect
same,inhibition,[22],Active
same,IC50,[23],2.4 µM
Cc1cc(O)cc2cc3c(c(O)c12)C(=O)CCC3O (stereo unspecified),inhibition,[2],inactive
Cc1cc(O)cc2oc(Cc3cc(O)cc(=O)o3)cc(=O)c12,inhibition,[1],inactive
same,inhibition,[5],inactive
same,inhibition,[6],inactive
same,inhibition,[7],inactive
same,inhibition,[8],inactive
same,inhibition,[9],inactive
